Results as given in ChEMBL document CHEMBL5579857, “Fragment-Based Discovery of Novel MUS81 Inhibitors” (ACS Med Chem Lett, 2024).

Tests used:
[1] = Binding affinity to human Avi-tagged MUS81 (246 to 551 residues)/2x8His-tagged EME1 (246 to 570 residues) extracted from Escherichia coli BL21 Gold (DE3) by SPR analysis
Method in brief: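 Fragments flagged as hits in a DSF screen were taken into SPR against MUS81-EME1 to confirm binding and obtain Kd. Kd is reported as the geometric mean with geometric standard deviation of at least three determinations.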

[2] = Inhibition of human Avi-tagged MUS81 (246 to 551 residues)/2x8His-tagged EME1 (246 to 570 residues) extracted from Escherichia coli BL21 Gold (DE3) using branched DNA as substrate preincubated for 15 mins followed by substrate addition and measured after 90 mins by FRET assay
Method in brief: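 IC50 is reported as the geometric mean ± SEM of at least three independent determinations.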

[3] = Lipophilicity, logD of the compound in octanol/water at pH 7.4 by shake flask method; assay type: physicochemical
[4] = Kinetic aqueous solubility of the compound at pH 7.4; assay type: physicochemical; conditions: buffer
[5] = Metabolic stability in human liver microsomes assessed as intrinsic clearance; assay type: ADME, Microsome
[6] = Metabolic stability in rat hepatocytes assessed as intrinsic clearance measured per million cells; assay type: ADME, cell-based, Hepatocyte; conditions: read-out: CLH
[7] = Efflux ratio of apparent permeability in human Caco-2 cells; assay type: ADME, cell-based
[8] = biological target: Voltage-gated inwardly rectifying potassium channel KCNH2 (Homo sapiens, UniProt Q12809); test: Inhibition of hERG; assay type: toxicity
[9] = biological target: T1, Prostaglandin G/H synthase 2 (Homo sapiens, UniProt P35354); test: Inhibition of COX2 (unknown origin); assay type: toxicity
T1 sequence (P35354 whole entry): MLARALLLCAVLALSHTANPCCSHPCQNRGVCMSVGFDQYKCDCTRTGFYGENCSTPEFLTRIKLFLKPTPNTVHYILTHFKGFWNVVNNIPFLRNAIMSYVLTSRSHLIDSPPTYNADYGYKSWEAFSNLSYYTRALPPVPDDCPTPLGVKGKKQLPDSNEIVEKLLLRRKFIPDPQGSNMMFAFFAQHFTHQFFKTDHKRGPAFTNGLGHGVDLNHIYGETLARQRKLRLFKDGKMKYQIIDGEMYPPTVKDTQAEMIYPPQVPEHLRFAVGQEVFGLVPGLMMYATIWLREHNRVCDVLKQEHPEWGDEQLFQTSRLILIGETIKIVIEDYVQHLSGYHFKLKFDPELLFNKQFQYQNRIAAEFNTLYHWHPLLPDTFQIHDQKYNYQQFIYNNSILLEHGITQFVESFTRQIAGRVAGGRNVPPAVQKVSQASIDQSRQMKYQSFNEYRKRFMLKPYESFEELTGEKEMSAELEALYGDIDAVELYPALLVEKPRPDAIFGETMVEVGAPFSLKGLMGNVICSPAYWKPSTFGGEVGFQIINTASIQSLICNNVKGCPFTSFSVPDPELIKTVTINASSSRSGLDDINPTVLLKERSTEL

PDE = test: Inhibition of PDE (unknown origin); assay type: toxicity, Homo sapiens
Insulin receptor = Insulin receptor (Homo sapiens, UniProt P06213); test: Inhibition of INSR (unknown origin); assay type: toxicity
[10] = biological target: GABA-A receptor; anion channel; test: Inhibition of GABA (unknown origin); assay type: toxicity, Homo sapiens
[11] = biological target: Glutamate [NMDA] receptor; test: Inhibition of NMDA (unknown origin); assay type: toxicity, Homo sapiens
[12] = biological target: CaV-L (Voltage-gated L-type calcium channel) (Homo sapiens, UniProt O60840+Q01668+Q13698+Q13936); test: Inhibition of CaV-L (unknown origin); assay type: toxicity

Chain of Insulin receptor (P06213 28-758 limits assumed): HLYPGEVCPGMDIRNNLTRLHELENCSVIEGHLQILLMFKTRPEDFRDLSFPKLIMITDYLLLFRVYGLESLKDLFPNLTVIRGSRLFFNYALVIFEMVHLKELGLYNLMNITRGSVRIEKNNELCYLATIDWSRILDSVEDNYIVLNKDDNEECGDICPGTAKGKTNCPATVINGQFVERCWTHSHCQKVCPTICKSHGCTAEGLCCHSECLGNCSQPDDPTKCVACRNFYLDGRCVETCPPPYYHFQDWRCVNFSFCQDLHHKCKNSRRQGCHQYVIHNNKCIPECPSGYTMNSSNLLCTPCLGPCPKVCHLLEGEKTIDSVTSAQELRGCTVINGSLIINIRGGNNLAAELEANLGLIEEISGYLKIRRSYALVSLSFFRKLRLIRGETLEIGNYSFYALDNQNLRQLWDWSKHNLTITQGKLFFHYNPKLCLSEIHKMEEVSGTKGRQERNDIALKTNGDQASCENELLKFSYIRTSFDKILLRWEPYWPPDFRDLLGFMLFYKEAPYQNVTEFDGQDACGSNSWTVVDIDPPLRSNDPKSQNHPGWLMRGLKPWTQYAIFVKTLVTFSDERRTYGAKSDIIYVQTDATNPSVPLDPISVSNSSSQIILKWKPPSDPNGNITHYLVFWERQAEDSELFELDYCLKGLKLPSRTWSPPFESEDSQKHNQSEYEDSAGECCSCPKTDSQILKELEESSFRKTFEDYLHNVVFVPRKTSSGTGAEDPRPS
Chain of Insulin receptor (P06213 763-1382 limits assumed): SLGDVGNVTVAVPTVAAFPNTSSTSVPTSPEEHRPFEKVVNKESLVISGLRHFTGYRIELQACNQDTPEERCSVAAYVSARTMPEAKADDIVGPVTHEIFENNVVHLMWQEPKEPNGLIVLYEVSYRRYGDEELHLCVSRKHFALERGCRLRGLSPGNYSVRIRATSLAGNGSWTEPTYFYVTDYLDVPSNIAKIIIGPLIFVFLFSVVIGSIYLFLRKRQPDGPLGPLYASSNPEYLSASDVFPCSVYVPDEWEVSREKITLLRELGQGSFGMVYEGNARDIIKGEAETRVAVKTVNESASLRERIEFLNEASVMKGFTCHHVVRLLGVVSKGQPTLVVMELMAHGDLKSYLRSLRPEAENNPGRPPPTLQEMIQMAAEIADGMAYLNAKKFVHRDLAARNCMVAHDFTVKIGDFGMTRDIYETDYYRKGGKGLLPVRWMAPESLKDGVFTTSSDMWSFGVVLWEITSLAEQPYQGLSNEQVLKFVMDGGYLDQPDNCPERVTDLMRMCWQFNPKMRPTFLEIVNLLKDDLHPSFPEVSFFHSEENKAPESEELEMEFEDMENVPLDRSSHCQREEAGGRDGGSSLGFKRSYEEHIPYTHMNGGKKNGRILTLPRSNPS
Chain of Voltage-gated inwardly rectifying potassium channel KCNH2 (Q12809 whole entry): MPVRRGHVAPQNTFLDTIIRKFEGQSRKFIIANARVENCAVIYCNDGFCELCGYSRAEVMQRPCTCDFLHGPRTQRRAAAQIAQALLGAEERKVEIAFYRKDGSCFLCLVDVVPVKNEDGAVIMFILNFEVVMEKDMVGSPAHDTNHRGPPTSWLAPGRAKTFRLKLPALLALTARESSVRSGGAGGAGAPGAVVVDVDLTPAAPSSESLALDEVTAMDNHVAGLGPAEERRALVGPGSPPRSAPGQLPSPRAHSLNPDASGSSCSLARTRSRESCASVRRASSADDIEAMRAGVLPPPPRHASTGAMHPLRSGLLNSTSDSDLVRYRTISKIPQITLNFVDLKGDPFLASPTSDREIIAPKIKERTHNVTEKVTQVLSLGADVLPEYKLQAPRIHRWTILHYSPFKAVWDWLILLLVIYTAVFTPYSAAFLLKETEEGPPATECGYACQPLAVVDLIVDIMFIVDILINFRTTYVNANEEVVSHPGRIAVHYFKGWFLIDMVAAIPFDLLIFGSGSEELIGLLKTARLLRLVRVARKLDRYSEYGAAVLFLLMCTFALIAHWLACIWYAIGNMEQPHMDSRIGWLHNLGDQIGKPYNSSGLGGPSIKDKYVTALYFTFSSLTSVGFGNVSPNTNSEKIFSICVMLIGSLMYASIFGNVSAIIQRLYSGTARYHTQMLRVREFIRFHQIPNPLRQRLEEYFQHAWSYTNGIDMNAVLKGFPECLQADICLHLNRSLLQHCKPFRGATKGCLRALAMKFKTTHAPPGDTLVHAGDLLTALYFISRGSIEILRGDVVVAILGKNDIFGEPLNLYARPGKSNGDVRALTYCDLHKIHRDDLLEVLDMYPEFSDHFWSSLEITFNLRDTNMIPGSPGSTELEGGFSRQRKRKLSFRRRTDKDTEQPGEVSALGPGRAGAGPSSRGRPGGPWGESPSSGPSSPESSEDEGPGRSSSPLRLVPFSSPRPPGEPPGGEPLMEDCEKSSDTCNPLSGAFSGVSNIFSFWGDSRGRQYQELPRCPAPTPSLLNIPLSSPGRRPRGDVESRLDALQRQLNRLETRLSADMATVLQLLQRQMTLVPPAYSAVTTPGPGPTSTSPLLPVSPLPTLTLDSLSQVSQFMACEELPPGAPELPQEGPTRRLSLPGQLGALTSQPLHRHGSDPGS

Compound	Kd [1]	IC50 [2]	other results
O=C(O)c1nc(-c2ccc(Cl)cc2)nc(O)c1O	1100 nM	2100 nM	–
O=C(O)c1nc(C2CCCCC2)nc(O)c1O	2200 nM	2800 nM	–
COC(=O)c1nc(-c2ccccc2)[nH]c(=O)c1O	56000 nM	> 100000 nM	–
Cc1nc(C(=O)O)c(O)c(=O)[nH]1	44000 nM	> 100000 nM	–
O=C(O)c1nc(-c2cccc(Cl)c2)nc(O)c1O	4800 nM	5600 nM	–
O=C(O)c1nc(-c2ccc(Br)cc2)nc(O)c1O	1000 nM	2000 nM	–
O=C(O)c1nc(-c2ccccc2)nc(O)c1O	2300 nM	3900 nM	–
O=C(O)c1nc(-c2ccc(-c3ccccc3)cc2)[nH]c(=O)c1O	720 nM	2400 nM	–
CNC(=O)c1nc(-c2ccccc2)[nH]c(=O)c1O	74000 nM	> 100000 nM	–
N#Cc1cc(-c2ccc(C(=O)N3CCNCC3)cc2)ccc1-n1cc(O)c(=O)c(C(=O)O)c1	1100 nM	270 nM	logD [3]: < 0; Kinetic_solubility [4]: > 200 µM; CLH [5]: 7 µL/min/mg; hepatocyte CLint [6]: 10 µL/min/1e6 cells; Ratio [7]: 1.1; IC50 [8]: > 40 µM; IC50 [9]: > 100 µM; IC50 (PDE): > 100 µM; IC50 (Insulin receptor): > 100 µM; IC50 [10]: > 100 µM; IC50 [11]: > 100 µM; IC50 [12]: > 100 µM
O=C(O)c1cn(-c2ccc(-c3ccc(C(=O)N4CCNCC4)cc3)cc2)cc(O)c1=O	670 nM	320 nM	logD [3]: < 0; Kinetic_solubility [4]: > 200 µM; CLH [5]: < 3 µL/min/mg; hepatocyte CLint [6]: 11 µL/min/1e6 cells; Ratio [7]: 1.5; IC50 [8]: > 40 µM; IC50 [9]: > 100 µM; IC50 (PDE): > 100 µM; IC50 (Insulin receptor): > 100 µM; IC50 [10]: > 100 µM; IC50 [11]: > 100 µM; IC50 [12]: > 100 µM
O=C(O)c1nc(-c2cccc(-c3ccccc3)c2)[nH]c(=O)c1O	1800 nM	2000 nM	–
O=C(O)c1nc(-c2ccccc2-c2ccccc2)[nH]c(=O)c1O	4300 nM	4500 nM	–
O=C(O)c1cc(-c2ccc(-c3ccccc3)cc2)[nH]c(=O)c1O	1400 nM	4100 nM	–
O=C(O)c1cn(-c2ccc(-c3ccccc3)cc2)cc(O)c1=O	790 nM	660 nM	–
O=C(O)c1cn(-c2ccc(N3CCNCC3)cc2)cc(O)c1=O	2000 nM	470 nM	–
N#Cc1cc(N2CCNCC2)ccc1-n1cc(O)c(=O)c(C(=O)O)c1	1200 nM	470 nM	–
O=C(O)c1nc(-c2ccc(N3CCNCC3)cc2)[nH]c(=O)c1O	2100 nM	1200 nM	–
O=C(O)c1nc(-c2ccccc2Cl)[nH]c(=O)c1O	4000 nM	3800 nM	–
N#CCc1ccc(-c2ccccc2-c2nc(C(=O)O)c(O)c(=O)[nH]2)cc1	540 nM	2800 nM	–
O=C(O)c1nc(-c2ccc3ccccc3c2)[nH]c(=O)c1O	1300 nM	1500 nM	–
O=C(O)c1[nH]c(-c2ccc(-c3ccccc3)cc2)cc(=O)c1O	430 nM	1100 nM	–
NC(=O)c1nc(-c2ccccc2)[nH]c(=O)c1O	> 100000 nM	> 100000 nM	–
CN(C)C(=O)c1nc(-c2ccccc2)[nH]c(=O)c1O	> 100000 nM	> 100000 nM	–
